The list is not random: actives were taken first. Their share in the collection is about 2.5%.
MEKK3 PB1 HTS = modulators (inhibitors or enhancers) of MEK5 binding to human MEKK3 PB1 domain. Q99759. bead-based flow cytometry, Alexa488-MEK5 binding to MEKK3; actives lie on both sides; 0 = blocked by unlabeled MEK5, 100 = vehicle. binding response (% of control), % at 10 µM. hit rate 1.4% among 290,000;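 active = binding response more than 3 SD above or below the average of its plate-row segment, actives on both sides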;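 note: Alexa488 bead fluorescence after subtracting the streptavidin-only scavenger bead signal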
Target sequence (Q99759 whole entry, looked up, the tested form may be a part): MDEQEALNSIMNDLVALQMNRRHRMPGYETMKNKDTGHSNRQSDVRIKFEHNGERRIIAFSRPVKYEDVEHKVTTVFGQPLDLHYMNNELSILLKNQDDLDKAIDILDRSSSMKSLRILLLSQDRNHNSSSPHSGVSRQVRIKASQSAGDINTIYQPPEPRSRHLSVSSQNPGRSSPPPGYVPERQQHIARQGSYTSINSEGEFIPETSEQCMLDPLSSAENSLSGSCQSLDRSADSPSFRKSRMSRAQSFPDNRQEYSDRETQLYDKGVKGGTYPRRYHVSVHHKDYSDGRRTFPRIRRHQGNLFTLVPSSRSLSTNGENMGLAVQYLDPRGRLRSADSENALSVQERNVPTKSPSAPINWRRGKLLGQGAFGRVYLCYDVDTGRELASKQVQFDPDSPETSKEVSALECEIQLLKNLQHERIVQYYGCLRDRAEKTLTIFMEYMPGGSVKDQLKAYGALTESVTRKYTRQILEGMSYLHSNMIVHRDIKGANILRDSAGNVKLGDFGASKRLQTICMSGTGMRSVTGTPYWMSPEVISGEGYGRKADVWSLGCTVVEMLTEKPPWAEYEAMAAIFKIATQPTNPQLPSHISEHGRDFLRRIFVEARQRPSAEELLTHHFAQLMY
MEKK2wt PB1 HTS = raises or lowers MEK5 binding to wildtype human MEKK2 PB1 domain. binding response (% of control), % at 10 µM. Q9Y2U5. bead flow cytometry, Alexa488-MEK5 binding to MEKK2 WT; actives lie on both sides. AID 1531. hit rate 1.1% among 290,000; in the data active = binding response below about 67% or above about 130%
MEKK2mut PB1 HTS = signal of MEK5 binding to mutant human MEKK2 PB1 domain | bead flow cytometry, Alexa488-MEK5 binding to MEKK2 mutant | percent response, % at 10 µM | hit rate 0.35% among 290,000; in the data active = percent response above about 24%, passing the limit was not always enough
T cell HTS = T cell immune modulators affecting CD8 T cell-vesicle binding; hit rate 0.068% among 330,000; 2C CD8+ T cell-vesicle binding, flow cytometry; hits give low values; response (vesicle binding), % at 7 µM;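 active = response, share of CD8 T cells binding vesicles, and their 90th percentile fluorescence all below set limits, cut at about 80% in these data, passing the limit was not always enough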;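 note: values below 100% mean blocked vesicle binding to the CD8+ T cells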
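Test system: purified 2C TCR transgenic mouse naive CD8+ T cells. Probe or stimulus: QL9-peptide-loaded Drosophila micro-vesicles bearing Ld, ICAM-1 and B7-1. Incubation: binding step 1.5 h, 37 °C, antibody labelling 20 min, ice. Measured by: flow cytometry of vesicle-bound cells.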
UCH37 DUB inh = human UCH37 deubiquitinating enzyme inhibition | inhibition, % (concentration not given with the values) | AID 588478 | hit rate 0.33% among 330,000 | purified proteasome/UCH37, Ub-AMC cleavage fluorescence | Q9Y5K5;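 active = mean inhibition over replicate wells above about 20%, limit read from the data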;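 note: 0% = compound-free wells with enzyme and 100% = wells lacking proteasome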
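Assay system: Proteasome-bound UCH37. Buffer or medium: pH 7.4 Tris-HCl (50 mM) with ovalbumin, ATP-MgCl2, DTT. Incubation: 30 min preincubation with enzyme, 25 min cleavage at room temperature. Measured by: fluorescence, ex 355 nm, em 460 nm. Read-out basis: percent inhibition. Control set: wells without proteasome as full block, compound-free enzyme plus substrate as uninhibited.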
Rce1 inh = inhibitors of yeast Ras-converting enzyme; AID 2563; Q03530; yeast membranes, quenched prenylated peptide cleavage fluorescence; calls only; hit rate 0.27% among 290,000;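 active = fall in fluorescence gain of 50% or more versus controls, with final raw signal at or below 3038400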;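 note: plate controls were neutral control wells for no effect and wells lacking membranes for full effect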
MEKK2wt confirm = raises or lowers MEK5 binding to wildtype human MEKK2, retest | AID 1892 | binding response (% of control), % at 10 µM | bead flow cytometry, Alexa488-MEK5 binding to MEKK2 WT; actives lie on both sides | shares compounds with MEKK3 PB1 HTS | hit rate 2.4% among 5,900; in the data active = binding response below about 16% or above about 210%; inactive = in between
MEKK2mut-MEK5 = signal of MEK5 binding to mutant human MEKK2, retest; shares compounds with MEKK3 PB1 HTS; bead flow cytometry, Alexa488-MEK5 binding to MEKK2 mutant; percent response, % at 10 µM; hit rate 2% among 5,900; in the data active = percent response mostly above about 71%, no sharp cut-off; inactive = mostly below about 38%;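 note: higher means compound restores mutant binding toward wildtype level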
MEKK3 confirm = confirmation of inhibitors of MEK5 binding to human MEKK3; shares compounds with MEKK3 PB1 HTS; bead flow cytometry, Alexa488-MEK5 binding to MEKK3; hits give low values; binding response (% of control), % at 10 µM; hit rate 1.8% among 5,900; AID 1894;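 active = binding response below 72% of control, or above a set upper limit, though filed actives all read lower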;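 note: 100% = DMSO only wells and 0% = binding blocked by excess unlabeled MEK5; lower values mean stronger disruption of MEK5 binding to MEKK3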
* marks the source's active call; other numbers are inactive results; i = inactive; x = no result given; [ ] = remark or other dose.

SMILES	MEKK3 PB1 HTS	MEKK2wt PB1 HTS	MEKK2mut PB1 HTS	T cell HTS	UCH37 DUB inh	Rce1 inh	MEKK2wt confirm	MEKK2mut-MEK5	MEKK3 confirm
O=C1CCCC(=NNc2ccc(Cl)cc2)C1	x	x	x	x	6	x	x	x	x
Cc1ccc(NC(=O)Nc2cccc([N+](=O)[O-])c2)cc1F	102	106	10	244	4	i	x	x	x
COc1ccc(C(C(=O)NC2CCCCC2)N(CC2CCCO2)C(=O)C2COc3ccccc3O2)cc1OC (stereo not given)	129*	104	7	284	5	i	100	8	102
CC(=NNC(=O)Cc1ccc(Cl)cc1)c1ccc(F)cc1	x	x	x	x	0	x	x	x	x
CC(C)(C)c1ccc(OCC(=O)NN=Cc2cc(Br)ccc2OC(=O)c2ccco2)cc1	x	x	x	x	-3	x	x	x	x
O=C(/C=C/c1cn(CC(O)CN2CCCCC2)c2ccccc12)c1ccccc1 (stereo not given)	98	141*	16	x	-2	i	160	37	107
COC(=O)CSc1nnc(COc2cccc3ccccc23)o1	116	117	28*	229	6	i	105	4	108
CC(=NNC(=O)c1sccc1C)c1ccncc1	x	x	x	x	1	x	x	x	x
CC(=O)C1=C(O)C(=O)N(Cc2ccco2)C1c1cccc(F)c1 (stereo not given)	129*	113	0	208	5	i	97	-7	96
CCC1(c2ccccc2)NC(=S)N(c2cccc(C)c2C)N1 (stereo not given)	129*	105	1	297	3	i	101	-10	99
COCCCn1c(=C(C#N)C(=O)Nc2ccc(C(=O)O)cc2)sc(=Cc2ccccc2OC(C)C)c1=O	x	x	x	x	-9	x	x	x	x
COc1ccccc1C(=O)N/C(=C\c1ccc(Br)cc1)C(=O)NCCO	129*	126	6	243	1	i	106	9	106
COc1ccccc1CCNC(C)CCc1ccc(O)cc1 (stereo not given)	106	109	10	337	-2	i	x	x	x
CN(Cc1ccc(F)cc1)C(=O)CCc1nnc(-c2ccccc2)o1	99	101	-1	687	2	i	x	x	x
COc1cc(C(=O)NN=Cc2ccc(OC(=O)c3ccccc3)c(OC)c2)ccc1O	x	x	x	x	4	x	x	x	x
CN(c1ccccc1)c1nc(N2CCCC2)nc(-n2ccnc2)n1	116	134*	15	254	4	i	104	1	102
CCCOc1ccc(-c2c(C(=O)NN=Cc3ccc(OCC)cc3)nnn2-c2nonc2N)cc1	x	x	x	x	-29	x	x	x	x
Cc1ccc(-n2c(SCC(=O)NN=Cc3ccccc3OCC(=O)O)nc3ccccc3c2=O)cc1	x	x	x	x	6	x	x	x	x
O=C(CCc1ccc(S(=O)(=O)N2CCOCC2)cc1)NN=Cc1ccc(O)c(O)c1O	x	x	x	x	7	x	x	x	x
O=C(CN1CCN(Cc2ccc3c(c2)OCO3)CC1)N1CCc2[nH]c3ccccc3c2C1	101	123	15	x	-1	i	x	x	x
S=c1[nH]nc(-c2ccccn2)n1N=Cc1ccc(Cl)cc1	x	x	x	x	5	x	x	x	x
Cc1nn(C)c(C(=O)Sc2cccc(Cl)c2)c1[N+](=O)[O-]	133*	115	28	464	7	i	97	-6	97
Cc1ccc2nc(Cl)c(CN(C(=O)c3cnccn3)C3CCCCC3)cc2c1	2.0*[inhibitor]	-2.0*[inhibitor]	-26	70	4	i	104	0	101
O=c1[nH]nc(CNc2cccc(C(F)(F)F)c2)c2ccccc12	106	98	0	202	3	i	x	x	x
CC(C)CC1NC(=O)N(CCCCN2C(=O)c3ccccc3C2=O)C1=O (stereo not given)	135*	121	4	673	1	i	107	9	109
SMILES	MEKK3 PB1 HTS	MEKK2wt PB1 HTS	MEKK2mut PB1 HTS	T cell HTS	UCH37 DUB inh	Rce1 inh	MEKK2wt confirm	MEKK2mut-MEK5	MEKK3 confirm
CCS(=O)(=O)N1CCC(C(=O)NCCC2=CCCCC2)CC1	73*[inhibitor]	79	-6	98	15	i	96	-3	100
COC(=O)NN=Cc1ccccc1	x	x	x	x	1	x	x	x	x
COCCNC(=O)CNC(=O)c1nn(-c2ccc(OC)c(Cl)c2)c(=O)c2ccccc12	143*	135*	10	273	-1	i	103	4	103
CCN(CC)S(=O)(=O)c1ccc(NC(=O)Nc2cccc(C(F)(F)F)c2)cc1	108	144*	26	346	0	i	168	30	102
O=C(CCn1nc(-c2ccc(Cl)cc2)ccc1=O)NCCCN1CCCCCC1	110	193*	50*	359	-2	i	191	47	109
CCOC(=O)c1cc(C)[nH]c1C	92	93	-17	411	1	i	x	x	x
COc1ccc(CC(=O)Nc2cc(C)ccn2)cc1	42*[inhibitor]	56	-15	226	-2	i	89	1	94
COc1cccc(OC)c1-c1nn2c(-c3ccco3)nnc2s1	129*	97	1	269	1	i	95	0	97
CCOc1cccc(C(=O)Nc2ccc3c(c2)OCCO3)c1	26*[inhibitor]	38*[inhibitor]	-21	i	4	i	102	2	104
O=C(NN=Cc1ccc(-c2ccccc2)o1)c1ccccc1O	x	x	x	x	-43	x	x	x	x
CC(=NNC(=O)c1ccc([N+](=O)[O-])cc1Cl)c1ccccc1	x	x	x	x	3	x	x	x	x
C=CCN1C(=O)/C(=C2/Sc3ccccc3N2CC)SC1=S	100	97	0	298	3	i	x	x	x
Oc1ccccc1CNc1cnc2ccccc2c1	101	-5.0*[inhibitor]	-1	663	-140	i	101	6	103
CCOC(=O)C1=C(N)n2c(sc(=Cc3ccco3)c2=O)=C(C(=O)OCC)C1c1ccco1 (stereo not given)	x	x	x	x	3	x	x	x	x
CC(C)COP(=O)(OCC(C)C)C(O)c1ccc2c(c1)OCO2 (stereo not given)	130*	121	26	231	1	i	98	-5	100
Nc1nnnn1CC(=O)NN=Cc1cccs1	x	x	x	x	2	x	x	x	x
O=C(NCCOc1nc(N2CCCCC2)nc(N2CCCCC2)n1)Nc1ccccc1	106	106	5	101	5	i	x	x	x
